Results pooled from the literature.
Target: Testis-specific serine/threonine-protein kinase 1 (TSSK1B, Homo sapiens, UniProt Q9BXA7)
Sequence (Q9BXA7 1-367, as in one of the studies): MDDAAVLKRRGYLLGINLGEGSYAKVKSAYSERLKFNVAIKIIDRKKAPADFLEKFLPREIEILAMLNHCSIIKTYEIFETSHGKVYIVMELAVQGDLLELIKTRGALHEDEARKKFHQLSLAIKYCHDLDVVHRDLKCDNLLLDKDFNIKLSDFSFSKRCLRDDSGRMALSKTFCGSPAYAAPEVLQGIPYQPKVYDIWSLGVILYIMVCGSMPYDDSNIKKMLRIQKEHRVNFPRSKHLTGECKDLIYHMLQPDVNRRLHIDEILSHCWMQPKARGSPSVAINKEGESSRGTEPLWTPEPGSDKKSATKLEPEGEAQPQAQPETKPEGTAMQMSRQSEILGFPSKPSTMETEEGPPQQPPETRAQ

| SMILES | read-out | method | tested at | remaining binding [%] |
| --- | --- | --- | --- | --- |
| CC(C)(C)c1ccc(-c2nc(CBr)nn2-c2cccc(O)c2)cc1 | cell-free assay | competition with immobilised ligand | 10 µM | 81 |
| CNC(=O)Nc1ccc2c(c1)CC[C@@]21OC(=O)N(CC(=O)N(Cc2ccc(F)cc2)[C@@H](C)C(F)(F)F)C1=O | cell-free assay | competition with immobilised ligand | 1 µM | 84 |
| c1cnn2ncc(-c3ccnc(N4CCC45COC5)n3)c2c1 | binding |  | 1 µM | 65 |
| C[C@@H]1CN(c2ccc3ncc(-c4ccc5[nH]nc(C6CC6)c5c4)n3n2)C[C@H](C)O1 | binding | competition with immobilised ligand | 50 nM | 78 |
| C[C@H]1CCN(c2nccc(-c3cnn4ncccc34)n2)C1 | binding |  | 1 µM | 98 |
| c1cncc(-c2cccc(Nc3nccc(NC4CCCCC4)n3)c2)c1 | binding | competition with immobilised ligand | 10 µM | 60 |
| CN(C)c1nccc(-c2cnn3ncccc23)n1 | binding |  | 1 µM | 100 |
| O=C(c1ccc(Nc2ncc(Cl)c(-c3ccc(Cl)s3)n2)cc1)N1CCC(N2CCCC2)CC1 | binding | competition with immobilised ligand | 1 µM | 49 |
| NS(=O)(=O)c1cc(NC(=O)C2(c3ccccc3Cl)CC2)ccc1Oc1cccc(Cl)c1 | cell-free assay | competition with immobilised ligand | 1 µM | 100 |
| CN(CCCC(F)(F)F)c1nccc(-c2cnn3ncccc23)n1 | binding |  | 1 µM | 92 |
| COc1ccc2cc(OCC3(C(=O)O)CN(C(=O)c4ccc(F)cc4)C3)ccc2c1 | cell-free assay | competition with immobilised ligand | 1 µM | 100 |
| N[C@@H]1CCN(c2nccc(-c3cnn4ncccc34)n2)C1 | binding |  | 1 µM | 97 |
| O=C(NCCCN1CCOCC1)c1ccc(Nc2ncc(Cl)c(-c3ccc(Cl)s3)n2)cc1 | binding | competition with immobilised ligand | 1 µM | 62 |
| CN(c1nccc(-c2cnn3ncccc23)n1)C1CC1 | binding |  | 1 µM | 100 |
| O=C(Nc1c[nH]nc1C(=O)NC1CCNCC1)c1cc(F)cc(F)c1 | binding | competition with immobilised ligand | 1 µM | 100 |
| N#Cc1ccccc1CSc1nnc2c(n1)[nH]c1ccccc12 | binding | competition with immobilised ligand | 10 µM | 100 |
| COc1ccc2c(c1)O[C@@H](c1ccc(OC)c(OC)c1)C[C@H]2NC(=O)C1(c2ccc3c(c2)OC(F)(F)O3)CC1 | cell-free assay | competition with immobilised ligand | 1 µM | 100 |
| Cc1cnn2ncc(-c3ccnc(N(C)C)n3)c2c1 | binding |  | 1 µM | 100 |
| COc1cc(-c2cn(C3CCc4ccccc4N(CC(F)(F)F)C3=O)nn2)ccc1-n1ccc(C)n1 (centres unmarked) | cell-free assay | competition with immobilised ligand | 1 µM | 83 |
| Nc1ncc2c(n1)-c1c([nH]c3ccc(C#CC4CC4)cc13)CCCC2 | binding | competition with immobilised ligand | 1 µM | 100 |
| O=C(NS(=O)(=O)c1ccc(NCC2CCOCC2)c([N+](=O)[O-])c1)c1ccc(N2CCN(Cc3ccc(C(F)(F)F)cc3-c3ccc(Cl)cc3)CC2)cc1Oc1cnc2[nH]ccc2c1 | cell-free assay | competition with immobilised ligand | 1 µM | 100 |
| Cc1cnc(Nc2ccc(C(=O)N3CCC(N4CCCC4)CC3)cc2)nc1-c1cc2ccccc2s1 | binding | competition with immobilised ligand | 1 µM | 85 |
| COc1cnc(Nc2cccc(S(N)(=O)=O)c2)nc1N1CCN(c2ccccc2)C(=O)C1 | binding | competition with immobilised ligand | 1 µM | 92 |
| NS(=O)(=O)c1cc(NC(=O)Cc2ccccc2)ccc1Oc1cccc(Cl)c1 | cell-free assay | competition with immobilised ligand | 1 µM | 100 |
| COc1cnc(Nc2cccc(S(N)(=O)=O)c2)nc1N1CCN(c2ccccc2)CC1 | binding | competition with immobilised ligand | 1 µM | 100 |
| C=CC(=O)N1CCC(C(=O)NCC(=O)N2CCN(c3nc(-c4cnc(N)nc4C(F)F)nc(N4CCOCC4)n3)CC2)CC1 | binding | competition with immobilised ligand | 1 µM | 95 |
